Results as given in ChEMBL document CHEMBL1155199, “Synthesis of 6-aminomethyl derivatives of benzopyran-4-one with dual biological properties: anti-inflammatory-analgesic and antimicrobial” (Eur J Med Chem, 2009).
≈ marks a conversion by molar mass, not a printed value.

Key:
Penicillium citrinum = assay: Antifungal activity against Penicillium citrinum NCIM 768; assay type: functional
Summary of the method: (§1)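 Antifungal screen against R. oryza NRRL-21498 and P. citrum NCIM-768 with fluconazole as reference. Compounds that inhibited growth of one or more organisms were taken forward to MIC determination, reported in µg/mL.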

Staphylococcus aureus = assay: Antibacterial activity against Staphylococcus aureus ATCC 29737 by turbidity method; assay type: functional
Rattus norvegicus [1] = assay: Effect on lipid peroxidation in Albino rat gastric mucosa assessed as malondialdehyde level per mg of protein at 60 mg/kg, po after 17 hrs relative to ibuprofen; assay type: ADME, organism-based; parameters: dose 60 mg/kg, route oral; conditions: in vivo
Summary of the method: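 Lipid peroxidation measured by the Ohkawa thiobarbituric acid–MDA colorimetric method. Tubes were heated 30 min at 80 °C in a shaking water bath, chilled 10 min in ice water, and centrifuged at 3000 rpm for 15 min. Supernatant absorbance was read at 540 nm against a blank. Results are nmol MDA/mg protein, mean ± S.E.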

Mus musculus = assay: Analgesic activity in Swiss albino mouse assessed as protection against acetic acid-induced writhing at 20 mg/kg, po administered 1 hr before acetic acid challenge measured for 5 to 15 mins; assay type: functional
Summary of the method: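 Swiss albino mice (25–30 g), either sex, groups of six, habituated individually 30 min in test cage. Test agents 20 mg/kg suspended in 1.0% CMC given orally; controls received CMC only. 1 h later, 0.10 mL 1% aqueous acetic acid injected i.p. to induce writhing. Data are mean ± S.E., one-way ANOVA with post hoc test.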

Rattus norvegicus [2] = assay: Antiinflammatory activity in Wistar albino rat assessed as inhibition of carrageenan-induced paw edema at 20 mg/kg, po administered 30 mins before carrageenan challenge measured after 3 hrs relative to ibuprofen; assay type: functional
Summary of the method: (§2)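 Wistar albino rats (180–200 g), either sex, randomized into groups of six. Dosed 20 mg/kg p.o.; controls received 0.5% CMC. 30 min later, 0.1 mL 0.1% carrageenan in sterile 0.9% NaCl injected subplantar into the right hind paw. Paw volume read by plethysmometer at 2 and 3 h. Expressed as % inhibition, mean ± SEM, ANOVA with post hoc test.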

Rattus norvegicus [3] = assay: Gastrointestinal toxicity in Albino rat assessed as severity index at 60 mg/kg, po after 17 hrs relative to control; assay type: organism-based; parameters: dose 60 mg/kg, route oral; conditions: in vivo
Summary of the method: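 Rats fasted 24 h (water allowed), then dosed orally at 60 mg/kg as a suspension in 1% methyl cellulose; controls received vehicle alone. Normal diet for 17 h after dosing. Stomach mucosa examined under a magnifying glass and scored: 0.5 redness, 1.0 spot ulcers, 1.5 haemorrhagic streaks, 2.0 ulcers >3 but <5, 3.0 ulcers >5. Severity index is the group mean score minus the control mean. Data are mean ± S.E.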

Rattus norvegicus [4] = assay: Antiinflammatory activity in Wistar albino rat assessed as inhibition of carrageenan-induced paw edema at 20 mg/kg, po administered 30 mins before carrageenan challenge measured after 2 hrs relative to ibuprofen; assay type: functional; summary of the method: as §2
Escherichia coli = assay: Antibacterial activity against Escherichia coli ATCC 8739 by turbidity method; assay type: functional
Rhizopus arrhizus = assay: Antifungal activity against Rhizopus oryzae NRRL 21498; assay type: functional; summary of the method: as §1

Compound	MIC (Penicillium citrinum) [µg/mL]	MIC (Staphylococcus aureus) [µg/mL]	Activity (Rattus norvegicus [1]) [nmol]	Activity (Mus musculus) [%]	inhibition in vivo at 20 mg/kg (Rattus norvegicus [2]) [%]	Activity (Rattus norvegicus [3])	inhibition in vivo at 20 mg/kg (Rattus norvegicus [4]) [%]	MIC (Escherichia coli) [µg/mL]	MIC (Rhizopus arrhizus) [µg/mL]
COc1ccc(-c2cc(=O)c3cc(CN4CCNCC4)ccc3o2)cc1	> 100	50 (≈ 143 µM)	0.599	40.36	68.9	0.4	39.5	50 (≈ 143 µM)	50 (≈ 143 µM)
COc1ccc(-c2cc(=O)c3cc(CNc4ccc(S(N)(=O)=O)cc4)ccc3o2)cc1	25 (≈ 57.3 µM)	25 (≈ 57.3 µM)			60.5		25.3	50 (≈ 115 µM)	10 (≈ 22.9 µM)
COc1ccc(-c2cc(=O)c3cc(CNc4ccc(S(N)(=O)=O)cc4)ccc3o2)cc1OC	10 (≈ 21.4 µM)	25 (≈ 53.6 µM)			60.5		27.1	10 (≈ 21.4 µM)	10 (≈ 21.4 µM)
COc1ccc(-c2cc(=O)c3cc(CN4CCOCC4)ccc3o2)cc1	10 (≈ 28.5 µM)	10 (≈ 28.5 µM)	0.526	50.8	75.3	0.2	62.7	10 (≈ 28.5 µM)	10 (≈ 28.5 µM)
COc1ccc(-c2cc(=O)c3cc(CN(C)C)ccc3o2)cc1OC	50 (≈ 147 µM)	25 (≈ 73.7 µM)			51		29.8	25 (≈ 73.7 µM)	10 (≈ 29.5 µM)
NS(=O)(=O)c1ccc(NCc2ccc3oc(-c4ccccc4Cl)cc(=O)c3c2)cc1	25 (≈ 56.7 µM)	50 (≈ 113 µM)			58.2		32.2	50 (≈ 113 µM)	> 100
COc1ccc(-c2cc(=O)c3cc(CNc4ccc(C)cc4)ccc3o2)cc1OC	25 (≈ 62.3 µM)	25 (≈ 62.3 µM)			50.8		18.7	50 (≈ 125 µM)	25 (≈ 62.3 µM)
O=c1cc(-c2ccccc2Cl)oc2ccc(CN3CCNCC3)cc12	50 (≈ 141 µM)	> 100	0.403	48.39	73.9	0.3	56	> 100	50 (≈ 141 µM)
COc1ccc(-c2cc(=O)c3cc(CN(C)C)ccc3o2)cc1	50 (≈ 162 µM)	50 (≈ 162 µM)			53.1		36	50 (≈ 162 µM)	10 (≈ 32.3 µM)
COc1ccc(-c2cc(=O)c3cc(CCl)ccc3o2)cc1OC	> 100	10 (≈ 30.2 µM)			49.4		33.3	50 (≈ 151 µM)	10 (≈ 30.2 µM)
CN(C)Cc1ccc2oc(-c3ccccc3Cl)cc(=O)c2c1	> 100	> 100			54.3		36.2	50 (≈ 159 µM)	> 100
O=c1cc(-c2ccccc2Cl)oc2ccc(CN3CCOCC3)cc12	25 (≈ 70.3 µM)	50 (≈ 141 µM)	0.352	54.81	82.5	0.1	64.4	> 100	25 (≈ 70.3 µM)
Cc1ccc(NCc2ccc3oc(-c4ccccc4Cl)cc(=O)c3c2)cc1	> 100	> 100			52.7		19.8	> 100	50 (≈ 133 µM)
COc1ccc(-c2cc(=O)c3cc(CNc4ccc(C)cc4)ccc3o2)cc1	> 100	50 (≈ 135 µM)			51		18.7	50 (≈ 135 µM)	50 (≈ 135 µM)
COc1ccc(-c2cc(=O)c3cc(CN4CCNCC4)ccc3o2)cc1OC	50 (≈ 131 µM)	25 (≈ 65.7 µM)	0.525	45.38	72.2	0.4	54	10 (≈ 26.3 µM)	25 (≈ 65.7 µM)
COc1ccc(-c2cc(=O)c3cc(CN4CCOCC4)ccc3o2)cc1OC	10 (≈ 26.2 µM)	10 (≈ 26.2 µM)	0.331	53.61	80.9	0.1	61.8	10 (≈ 26.2 µM)	10 (≈ 26.2 µM)
COc1ccc(-c2cc(=O)c3cc(CCl)ccc3o2)cc1	> 100	10 (≈ 33.3 µM)			38.7		32.2	50 (≈ 166 µM)	10 (≈ 33.3 µM)
OC(Cn1cncn1)(Cn1cncn1)c1ccc(F)cc1F [FLUCONAZOLE]	6.25 (≈ 20.4 µM)								6.25 (≈ 20.4 µM)
CC(C)Cc1ccc(C(C)C(=O)O)cc1 (stereo unspecified) [IBUPROFEN]				65.06		0.9			
CCn1cc(C(=O)O)c(=O)c2cc(F)c(N3CCNCC3)cc21 [NORFLOXACIN]		6.25 (≈ 19.6 µM)						6.25 (≈ 19.6 µM)	
